Reference: ChEMBL document CHEMBL1131482 (J Med Chem, 1998)
pEC50, pKi: −log10 of the molar value.

Columns and labels:
[1] = system: Mus musculus; experiment: Licking latency was measured before treatment (at dose=1 mg/kg) by using mouse hot plate test; format: functional
In short: (§1)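 Male Swiss-Webster mice (22-28 g), 23 ± 1 °C, 12-h light/dark cycle, food and water ad libitum. Hot plate at 52.5 ± 0.1 °C with licking latency as read-out and 45 s cutoff. Mice with pre-drug latency below 12 or over 18 s were rejected. Compounds given sc, 5-12 mice per test. Significance was assessed by Dunnett's two-tailed test, P < 0.05.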

[2] = species on record: Mus musculus; experiment: Analgesic efficacy is expressed as percentage of that morphine, done on mouse.; format: functional
[3] = system: TE-671; experiment: Cholinergic interactions was measured with FLIPR device on TE671 cells and given as Effective dose; format: functional, cell-based; settings: Homo sapiens
In short: (§2)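 Cells were plated on poly(ethylenimine)-coated plates and used about 72 h later. Loading was Fluo-3 AM for 1 h at 37 °C, followed by washes in Hepes-salts buffer, pH 7.4. FLIPR recorded Ca2+ fluorescence over 5 min after agonist addition. Responses were normalized to 100 µM nicotine (100%) and unloaded cells (0%), and EC50 and intrinsic activity were derived from concentration-response curves.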

[4] = system: Mus musculus; experiment: Licking latency was measured after 30 min treatment (at dose=20 mg/kg) by using mouse hot plate test; format: functional; in short: as §1
[5] = system: Mus musculus; experiment: Licking latency was measured after 45 min treatment (at dose=5 mg/kg) by using mouse hot plate test; format: functional; in short: as §1
[6] = system: IMR-32; experiment: Cholinergic interactions was measured with FLIPR device on cells of IMR-32 human neuroblastoma clonal line and given as Intrinsic activity; format: functional; in short: as §2
[7] = system: Mus musculus; experiment: Licking latency was measured before treatment (at dose=20 mg/kg) by using mouse hot plate test; format: functional; in short: as §1
[8] = system: Mus musculus; experiment: Licking latency was measured after 15 min treatment (at dose=10 mg/kg) by using mouse hot plate test; format: functional; in short: as §1
[9] = system: Mus musculus; experiment: Maximal nontoxic dose of the compound, done on mouse; sc; format: functional
In short: (§3)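 Male Swiss-Webster mice dosed sc. The value is the highest dose causing no visible behavioural change (tremors, convulsions, hypomotility etc.), so that treated mice could not be told apart from untreated ones. Behaviour was scored by the Irwin method in groups of at least 10 animals.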

[10] = system: Mus musculus; experiment: Licking latency was measured after 15 min treatment (at dose=1 mg/kg) by using mouse hot plate test; format: functional; in short: as §1
[11] = system: Mus musculus; experiment: Licking latency was measured before treatment (at dose=10 mg/kg) by using mouse hot plate test; format: functional; in short: as §1
[12] = system: Mus musculus; experiment: Licking latency was measured after 30 min treatment (at dose=1 mg/kg) by using mouse hot plate test; format: functional; in short: as §1
[13] = system: Mus musculus; experiment: Licking latency was measured after 45 min treatment (at dose=20 mg/kg) by using mouse hot plate test; format: functional; in short: as §1
[14] = species on record: Mus musculus; experiment: Analgesic efficacy is expressed as percentage of that epibatidine, done on mouse.; format: functional
[15] = system: K177 cell line; experiment: Cholinergic interactions was measured with FLIPR device on […] cells and given as Intrinsic activity; format: functional, Homo sapiens; in short: as §2
[16] = system: Mus musculus; experiment: Licking latency was measured after 45 min treatment (at dose=1 mg/kg) by using mouse hot plate test; format: functional; in short: as §1
[17] = system: Mus musculus; experiment: Licking latency was measured before treatment (at dose=5 mg/kg) by using mouse hot plate test; format: functional
In short: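 Male Swiss-Webster mice (22-28 g), 23 ± 1 °C, 12-h light/dark cycle. Hot plate at 52.5 ± 0.1 °C. Mice with pre-drug licking latency below 12 s or over 18 s were rejected. Cutoff 45 s. Compound given sc; latency read before dosing and at 15, 30 and 45 min. 5-12 mice per test.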

[18] = system: K177 cell line; experiment: Cholinergic interactions was measured with FLIPR device on […] cells and given as EC50.; format: functional, cell-based; settings: Homo sapiens; in short: as §2
[19] = system: Mus musculus; experiment: Licking latency was measured after 30 min treatment (at dose=10 mg/kg) by using mouse hot plate test; format: functional; in short: as §1
[20] = system: Mus musculus; experiment: Minimal dose able to induce a statistically significant increase of the pain threshold, done on mouse; sc; format: functional
In short: (§4)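 Mouse hot plate test (52.5 ± 0.1 °C, 45 s cutoff) after sc dosing, in male Swiss-Webster mice. The value is the lowest dose giving a statistically significant rise in pain threshold. Dunnett's two-tailed test compared treated mice at maximum reaction time with pretest time, P < 0.05.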

[21] = biological target: Neuronal acetylcholine receptor; alpha4/beta2 (Rattus norvegicus, UniProt P09483+P12390); experiment: Cholinergic interactions was measured as displaced [3H][…] from Nicotinic acetylcholine receptor alpha4-beta2 in rat brain membranes; format: cell membranes
Neuronal acetylcholine receptor; alpha4/beta2, sequence (P09483 whole entry): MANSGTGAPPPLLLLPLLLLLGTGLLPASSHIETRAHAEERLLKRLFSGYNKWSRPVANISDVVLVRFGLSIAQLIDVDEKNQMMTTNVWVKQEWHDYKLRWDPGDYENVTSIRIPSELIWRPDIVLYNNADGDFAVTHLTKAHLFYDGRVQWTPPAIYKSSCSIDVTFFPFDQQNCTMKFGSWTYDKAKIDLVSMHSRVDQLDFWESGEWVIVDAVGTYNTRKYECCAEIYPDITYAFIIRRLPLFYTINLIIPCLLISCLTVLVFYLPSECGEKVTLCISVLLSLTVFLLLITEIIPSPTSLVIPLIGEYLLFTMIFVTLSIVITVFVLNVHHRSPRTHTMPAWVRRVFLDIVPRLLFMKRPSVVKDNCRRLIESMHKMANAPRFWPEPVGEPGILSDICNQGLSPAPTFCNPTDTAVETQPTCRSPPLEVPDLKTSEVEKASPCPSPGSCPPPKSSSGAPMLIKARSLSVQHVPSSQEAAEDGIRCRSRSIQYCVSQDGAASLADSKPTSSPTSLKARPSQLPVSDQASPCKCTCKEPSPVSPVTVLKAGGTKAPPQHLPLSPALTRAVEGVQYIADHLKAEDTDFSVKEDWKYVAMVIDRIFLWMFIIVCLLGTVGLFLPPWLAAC
Neuronal acetylcholine receptor; alpha4/beta2, sequence (P12390 whole entry): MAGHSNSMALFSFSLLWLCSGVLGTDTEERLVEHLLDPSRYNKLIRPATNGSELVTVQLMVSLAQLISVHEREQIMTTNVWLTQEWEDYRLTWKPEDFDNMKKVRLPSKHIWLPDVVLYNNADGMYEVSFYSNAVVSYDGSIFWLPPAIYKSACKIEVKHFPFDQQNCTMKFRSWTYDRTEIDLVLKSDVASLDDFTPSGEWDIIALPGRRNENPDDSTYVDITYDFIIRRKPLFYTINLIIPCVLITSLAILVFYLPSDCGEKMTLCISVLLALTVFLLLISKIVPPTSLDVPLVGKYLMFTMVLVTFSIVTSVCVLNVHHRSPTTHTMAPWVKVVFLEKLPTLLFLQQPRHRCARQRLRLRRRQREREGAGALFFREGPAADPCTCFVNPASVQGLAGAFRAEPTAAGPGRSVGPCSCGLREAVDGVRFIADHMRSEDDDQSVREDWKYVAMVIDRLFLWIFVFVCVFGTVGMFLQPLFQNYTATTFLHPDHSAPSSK
In short: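 Rat cerebral cortical membranes were washed and resuspended in Tris-HCl 50 mM buffer, pH 7.4, then spun at 45000g. Samples held 150-200 µg protein and 0.7 nM [3H]-(-)-cytisine with varying modulator concentrations. Incubation was 75 min at 4 °C in triplicate. Nonspecific binding was defined with 10 µM (-)-nicotine.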

[22] = system: Mus musculus; experiment: Licking latency was measured after 15 min treatment (at dose=5 mg/kg) by using mouse hot plate test; format: functional; in short: as §1
[23] = system: Mus musculus; experiment: Licking latency was measured after 30 min treatment (at dose=5 mg/kg) by using mouse hot plate test; format: functional; in short: as §1
[24] = system: IMR-32; experiment: Cholinergic interactions was measured with FLIPR device on IMR-32 cells of human neuroblastoma clonal line, given as effective dose; format: functional, cell-based; in short: as §2
[25] = system: TE-671; experiment: Cholinergic interactions was measured with FLIPR device on TE671 cells and given as Intrinsic activity; format: functional, Homo sapiens; in short: as §2
[26] = system: Mus musculus; experiment: Licking latency was measured before treatment (at dose=25 mg/kg) by using mouse hot plate test; format: functional; in short: as §1
[27] = system: Mus musculus; experiment: MNTD:Maximal nontoxic dose of the compound, done on mouse; sc; format: functional; in short: as §3
[28] = system: Mus musculus; experiment: MAD: minimal dose able to induce a statistically significant increase of the pain threshold, done on mouse; sc; format: functional; in short: as §4
[29] = system: Mus musculus; experiment: Licking latency was measured after 30 min treatment (at dose=25 mg/kg) by using mouse hot plate test; format: functional; in short: as §1
[30] = system: Mus musculus; experiment: Licking latency was measured after 15 min treatment (at dose=15 mg/kg) by using mouse hot plate test; format: functional; in short: as §1
[31] = system: Mus musculus; experiment: Licking latency was measured after 15 min treatment (at dose=25 mg/kg) by using mouse hot plate test; format: functional; in short: as §1
[32] = system: Mus musculus; experiment: Licking latency was measured before treatment (at dose=15 mg/kg) by using mouse hot plate test; format: functional; in short: as §1
[33] = system: Mus musculus; experiment: Licking latency was measured after 45 min treatment (at dose=25 mg/kg) by using mouse hot plate test; format: functional; in short: as §1
[34] = system: Mus musculus; experiment: Licking latency was measured after 45 min treatment (at dose=15 mg/kg) by using mouse hot plate test; format: functional; in short: as §1
[35] = system: Mus musculus; experiment: Licking latency was measured after 30 min treatment (at dose=15 mg/kg) by using mouse hot plate test; format: functional; in short: as §1

## Clc1ccc(N2CC3CCC(C2)N3)nn1
[1]
  Licking latency: 13.5 s
[2]
  Efficacy: 136%
[3]
  pEC50: < 3.00
[4]
  Licking latency: 39.8 s
[5]
  Licking latency: 26.5 s
[6]
  Intrinsic activity: 122.6%
[7]
  Licking latency: 14.3 s
[8]
  Licking latency: 32.3 s
[9]
  MNTD: 30 mg/kg
[10]
  Licking latency: 21.5 s
[11]
  Licking latency: 14.2 s
[12]
  Licking latency: 25.6 s
[13]
  Licking latency: 33.8 s
[14]
  Efficacy: 167%
[15]
  Intrinsic activity: 164%
[16]
  Licking latency: 21.5 s
[17]
  Licking latency: 13.7 s
[18]
  pEC50: 4.62
[19]
  Licking latency: 38.3 s
[20]
  MAD: 1 mg/kg
[21]
  pKi: 5.39
[22]
  Licking latency: 27.8 s
[23]
  Licking latency: 28.5 s
[24]
  pEC50: 4.91
[25]
  Intrinsic activity: 9.6%

## Clc1cccc(N2CC3CCC(C2)N3)n1
[2]
  Analgesic efficacy compared to morphine: 116%
[26]
  Licking latency: 14.6 s
[27]
  MNTD: 30 mg/kg
[28]
  MAD: 15 mg/kg
[29]
  Licking latency: 37 s
[30]
  Licking latency: 23.6 s
[31]
  Licking latency: 31.9 s
[14]
  Analgesic efficacy compared to epibatidine: 142%
[32]
  Licking latency: 13.5 s
[33]
  Licking latency: 34.2 s
[34]
  Licking latency: 22 s
[35]
  Licking latency: 22.1 s
